This excerpt belongs to a sample that is enriched for hits.
KDM4C inh – inhibitors of human demethylase GASC-1 KDM4C. inhibition, % at 12.5 µM. Q9H3R0. GST-KDM4C 2-372, H3K9me3 peptide, LANCE TR-FRET. actives 0.15% (n = 96,000);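 active = mean replicate inhibition above about 25%, with at least 55% of replicates also reaching it, limit read from the data, passing the limit was not always enough; inconclusive = only one of those two conditions met; inactive = neither condition met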
Target sequence (Q9H3R0 2-372 limits assumed): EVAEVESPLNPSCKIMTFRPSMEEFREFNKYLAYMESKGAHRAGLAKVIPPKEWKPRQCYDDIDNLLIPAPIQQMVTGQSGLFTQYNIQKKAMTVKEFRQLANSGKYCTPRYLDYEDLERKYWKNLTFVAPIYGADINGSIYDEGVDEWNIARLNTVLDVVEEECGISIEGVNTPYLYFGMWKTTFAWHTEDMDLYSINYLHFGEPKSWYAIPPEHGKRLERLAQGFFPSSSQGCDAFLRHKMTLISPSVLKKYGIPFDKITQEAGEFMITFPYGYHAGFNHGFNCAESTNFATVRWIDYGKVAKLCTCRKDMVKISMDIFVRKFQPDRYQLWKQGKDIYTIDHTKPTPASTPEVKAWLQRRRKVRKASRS
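reagent = H3K9me3 peptide substrate, Fe(II), 2-oxoglutarate | system = GST-tagged GASC-1 (JMJD2C) catalytic fragment, aa 2-372 | amount = enzyme final amount 10 nM | read-out = Fall in 671/618 emission ratio as inhibition | medium = HEPES buffer, pH 7.5, plus ascorbate | schedule = 30 min reaction, 60 min detection, RT | measured by = LANCE TR-FRET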
T cruzi growth-1 – inhibitors of T. cruzi proliferation; AID 624255; T. cruzi beta-gal in NIH3T3, GalScreen luminescence, 90 h; inhibition, % at 8.34 µM; actives 5.9% (n = 77,000);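 active = mean inhibition above about 93%, with at least 55% of replicates each passing it, limit read from the data, passing the limit was not always enough; inconclusive = only one of those two conditions holds; inactive = neither condition holds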
IDH1 R132H inh – inhibitors of human IDH1 R132H. O75874. IDH1 R132H reductase, diaphorase/resazurin fluorescence, 60 min. actives 0.18% (n = 70,000). inhibition, % at 10 µM. AID 624101; in the data active = inhibition above about 34%; inconclusive = no clear call, values can overlap the other calls; inactive = below about 11%;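 note: 0% = DMSO and 100% = no enzyme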
T cruzi growth-2 – blocks T. cruzi growth in NIH3T3 host cells. shares compounds with T cruzi growth-1. T. cruzi beta-gal in NIH3T3, GalScreen luminescence, 90 h. inhibition, % at 8.35 µM. actives 72% (n = 5,600). AID 651739;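 active = mean replicate inhibition above about 95% and at least 55% of replicates individually reaching it, limit read from the data; inconclusive = only one of the two criteria is met; inactive = neither criterion is met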
T cruzi growth-3 – inhibitors of T. cruzi proliferation | shares compounds with T cruzi growth-1 | T. cruzi beta-gal in NIH3T3, GalScreen luminescence, 90 h | inhibition, % at 2.09 µM | actives 21% (n = 5,600) | AID 651740;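 active = mean inhibition above about 95%, with at least 55% of replicates also reaching it, limit read from the data; inconclusive = meets just one of the two conditions; inactive = meets neither condition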;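 note: plate controls were neutral control median for no effect and positive control median for full effect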
3T3 cytotox – kills mouse NIH/3T3 fibroblasts; shares compounds with T cruzi growth-1; NIH/3T3 viability, CellTiter-Glo ATP luminescence, 90 h; cytotoxicity (signal decrease), % at 8.35 µM; actives 14% (n = 5,600);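 active = mean signal decrease across replicates above about 35% based on untreated-well scatter, with enough replicates individually passing, limit read from the data; inconclusive = no rule stated though some were filed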;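 note: 0% = median of neutral control wells and 100% = median of positive control wells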
NIH3T3 tox 2 – kills mouse NIH/3T3 fibroblasts | shares compounds with T cruzi growth-1 | NIH/3T3 viability, CellTiter-Glo ATP luminescence, 90 h | inhibition, % at 24.9 µM | actives 56% (n = 5,600) | AID 651744;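 active = mean loss of cell viability signal at or above a set limit, and enough replicates individually reaching it; inconclusive = meets only the mean limit or only the replicate share; inactive = meets neither condition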;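 note: 0% = median of neutral control wells and 100% = median of positive control wells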
* = called active by the depositor; ? = inconclusive; · = not tested or not shown; ! = a repeat was not active.

SMILES	KDM4C inh	T cruzi growth-1	IDH1 R132H inh	T cruzi growth-2	T cruzi growth-3	3T3 cytotox	NIH3T3 tox 2
COc1cccc(N(CC(=O)Nc2c(C)cc(C)cc2C)S(C)(=O)=O)c1	·	·	0	·	·	·	·
C[C@@H]1CN([C@@H](C)CO)C(=O)Cc2cc(NC(=O)Nc3cccc4ccccc34)ccc2O[C@@H]1CN(C)Cc1ccc2c(c1)OCO2	-1	103*	1	109*	-14	15	52*
CCC(=O)N[C@@H]1CC[C@@H](CC(=O)NCc2cc(F)cc(F)c2)O[C@H]1CO	5	-35	0	·	·	·	·
C[C@H]1CN([C@@H](C)CO)C(=O)c2cc(C#CCC3CCCC3)cnc2O[C@@H]1CN(C)Cc1ccccn1	7	104*	0	101*	46	6	107*
O=C(c1ccccc1)N1CC[C@@H]2[C@H](CO)Nc3ccc(C#Cc4ccccc4F)cc3[C@@H]21	5	105*	·	104*	72	45*	106*
CCC(=O)N1CCCCN2[C@H](CO)[C@H](c3ccc(C#Cc4cccnc4)cc3)[C@@H]2C1	0	87	·	·	·	·	·
O=C(c1ccc2c(c1)OCO2)N1CCCCN2[C@H](CO)[C@@H](c3ccc(-c4ccccc4)cc3)[C@@H]2C1	0	115*	·	99*	93	52*	88*
CO[C@@H]1CC[C@@H]2CCN(C)C(=O)C[C@@H](c3ccccc3)CN(C)C(=O)c3cc(C#N)ccc3OC[C@@H]1O2	-2	-9	·	·	·	·	·
NCC[C@@H]1CC[C@@H](NC(=O)C2CCC2)[C@@H](CO)O1	1	32	0	·	·	·	·
Cc1ccccc1S(=O)(=O)N1CCCCN2[C@H](CO)[C@H](c3ccc(-c4cccc(F)c4)cc3)[C@H]2C1	-1	71	·	·	·	·	·
COc1ccccc1C#Cc1ccc([C@@H]2[C@H](CO)N3CCCCN(C(=O)C4CCC4)C[C@@H]23)cc1	0	87	·	·	·	·	·
O=S(=O)(c1cccs1)N1CCCCN2[C@@H](CO)[C@@H](c3ccc(Br)cc3)[C@@H]2C1	0	88	·	·	·	·	·
C[C@@H]1CCCCO[C@H](CN(C)C(=O)CCC(F)(F)F)[C@H](C)CN([C@@H](C)CO)C(=O)c2cc(NC(=O)CCCN(C)C)ccc2O1	3	-33	·	·	·	·	·
CN(C)CC#Cc1ccc([C@H]2[C@H](CO)N3CCCCN(S(=O)(=O)c4ccccc4)C[C@@H]23)cc1	2	60	·	·	·	·	·
C[C@@H]1CN([C@@H](C)CO)C(=O)c2cc(NC(=O)Nc3ccccc3)ccc2O[C@@H](C)CCCCO[C@H]1CN(C)Cc1ccc(Cl)c(Cl)c1	6	69	0	·	·	·	·
C[C@H](CO)N1C[C@H](C)[C@H](CN(C)C(=O)Cc2ccccc2)Oc2ncc(C3=CCCCC3)cc2C1=O	0	·	·	·	·	·	·
C[C@@H]1CCCCO[C@H](CN(C)CC2CC2)[C@H](C)CN([C@@H](C)CO)C(=O)c2cc(NC(=O)Nc3ccc(F)cc3)ccc2O1	-1	72	-3	·	·	·	·
C[C@@H]1CN([C@@H](C)CO)C(=O)c2cc(NC(=O)Nc3ccc(C(F)(F)F)cc3)ccc2O[C@H]1CN(C)Cc1ccc(-c2ccccc2)cc1	1	104*	0	102*	80	10	105*
C[C@@H]1CN([C@@H](C)CO)C(=O)c2cc(NS(=O)(=O)c3ccc(F)cc3)ccc2O[C@@H](C)CCCCO[C@@H]1CN(C)Cc1ccc2c(c1)OCO2	0	119*	1	106*	45	17	97*
C[C@@H]1CCCCO[C@@H](CN(C)C(=O)Nc2cccc3ccccc23)[C@H](C)CN([C@@H](C)CO)C(=O)c2cc(NC(=O)Cc3ccccc3)ccc2O1	-5	95	2	·	·	·	·
O=C(C[C@@H]1C=C[C@H](NC(=O)Nc2ccc(C(F)(F)F)cc2)[C@@H](CO)O1)NCCN1CCCC1	0	0	0	·	·	·	·
CCCN(C)C[C@@H]1Oc2cc(C#Cc3ccccn3)ccc2S(=O)(=O)N([C@@H](C)CO)C[C@@H]1C	-1	52	0	·	·	·	·
C[C@@H]1CN([C@@H](C)CO)S(=O)(=O)c2ccc(-c3ccccc3)cc2O[C@H]1CN(C)C(=O)C1CCCCC1	-2	?	·	97*	53	34	0
COc1ccccc1NC(=O)CSC1=NC(c2ccccc2)CC(=O)N1 (stereo not given)	·	·	0	·	·	·	·
C[C@@H]1CN([C@@H](C)CO)C(=O)Cc2cc(NC(=O)Cn3cnnn3)ccc2O[C@@H]1CN(C)Cc1ccc(C(F)(F)F)cc1	11	51	-2	·	·	·	·
SMILES	KDM4C inh	T cruzi growth-1	IDH1 R132H inh	T cruzi growth-2	T cruzi growth-3	3T3 cytotox	NIH3T3 tox 2
Cc1ccc(S(=O)(=O)Nc2ccc3c(c2)C(=O)N([C@H](C)CO)C[C@H](C)[C@H](CN(C)CC2CC2)OCCCC[C@H](C)O3)cc1	-1	?	·	?	48	-15	13
O=C(N/N=C/c1ccc(Oc2ccccc2)cc1)c1ccccc1O	·	·	0	·	·	·	·
COc1ccc(C)cc1S(=O)(=O)N(C)CC(=O)O	·	·	-1	·	·	·	·
C[C@H](CO)N1C[C@H](C)[C@H](CN(C)Cc2ccc(Oc3ccccc3)cc2)Oc2ccc(NC(=O)Cc3cn(C)c4ccccc34)cc2C1=O	-1	?	·	104*	59	24	43*
O=C(c1cccc(F)c1)N1CCCCN2[C@H](CO)[C@@H](c3ccc(/C=C/c4ccccc4)cc3)[C@H]2C1	-2	92	·	·	·	·	·
O=C(C[C@@H]1C=C[C@H](NC(=O)c2ccccc2)[C@@H](CO)O1)NCc1ccc(Oc2ccccc2)cc1	1	31	0	·	·	·	·
COCC(=O)N(C)C[C@H]1Oc2ncc(-c3ccc(C)cc3)cc2C(=O)N([C@H](C)CO)C[C@H]1C	-1	1	0	·	·	·	·
COc1cccc(NC(=O)CCc2nc(-c3ccccc3Cl)no2)c1	·	·	-1	·	·	·	·
N#C[C@@H]1[C@H](c2ccc(C#CC3CC3)cc2)[C@@H](CO)N1S(=O)(=O)c1ccccc1	0	?	·	103*	109*	8	-4
COc1ccc2c3c([nH]c2c1)[C@@H](CO)N(Cc1ccncc1)CC31CCN(C(=O)CN(C)C)CC1	1	·	·	·	·	·	·
